Arrestin-AP2 inh – inhibitors of human beta-arrestin and AP2 interaction. FITC-arrestin peptide / GST-AP2 beads, flow cytometry; AP2 beta2 appendage carries R879A mutation. inhibition, % at 10 µM. 340,000 compounds, 0.31% hits. AID 504490;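 active = inhibition above a set limit, near 3 SD of compounds lacking own fluorescence, cut at about 54% in these data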;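 also: plate controls were DMSO wells for no effect and 5 µM unlabelled arrestin peptide for full effect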
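System: GST-AP2 R879A glutathione beads | Also added: FITC-arrestin peptide, 50 nM | Times: 12 min plus 1 h, RT | Signal: Bead flow cytometry, FITC channel | Buffer or medium: PBS with 0.05% Tween 20 and 0.1% BSA | Read-out basis: Percent drop in bead-associated FITC signal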
NALP1 inh – NALP1 inhibition. S. cerevisiae NALP1/ASC/caspase-1 growth, X-gal OD620, 72 h. inhibition, % at 10 µM. 280,000 compounds, 0.61% hits; in the data active = inhibition mostly above about 24%, no sharp cut-off; inactive = mostly below about 32%
NLRP3 yeast inh – blocks the NALP3 inflammasome reconstituted in yeast; Yeast reconstituted NLRP3/ASC/caspase-1, beta-gal luminescence, 24 h; inhibition, % at 10 µM; 330,000 compounds, 0.39% hits;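 active = inhibition of 50% or more; inactive = inhibition below 50%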;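 also: plate controls were induced DMSO wells for no effect and uninduced yeast grown without galactose for full effect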
DSG3 Ab inh – human desmoglein-3 autoantibody binding inhibition; binding (percent of control), % at 10 µM; DSG3-coupled beads, scFv-anti-DSG3-GFP binding, flow cytometry; active compounds read low; 310,000 compounds, 0.48% hits;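 active = binding more than 3 SD below its plate's average and above zero; inconclusive = below that plate limit but binding exactly zero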;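 also: hits lower antibody fragment binding to DSG3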
PolyA inhibitor – yeast polyadenylation inhibition. S. cerevisiae SKY197-pL101 polyadenylation reporter, beta-gal luminescence; efflux-impaired pdr1/pdr3 knockout yeast; score 100 = 6 SD above DMSO. activity score, % at 12 µM. 300,000 compounds, 0.02% hits;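 active = lowest replicate activity score at least 50, where 100 means six control SD above control mean; inconclusive = lowest score under 50 but half or more replicates reach 50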;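 also: yeast exposed to compound for 9 h at 30 °C; higher score means more reporter readthrough which indicates perturbed polyadenylation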
ALR inh – inhibitors of human sulfhydryl oxidase ALR. P55789. 290,000 compounds, 3.8% hits. AID 485317. inhibition, % (concentration not given with the values). purified ALR, DTT oxidation, H2O2 HRP-luminol luminescence;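 active = mean replicate inhibition above about 79%, with every replicate also reaching it, limit read from the data; inconclusive = only one of the two criteria met; inactive = mean below limit and not every replicate reaching it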
Target sequence (P55789 whole entry, looked up): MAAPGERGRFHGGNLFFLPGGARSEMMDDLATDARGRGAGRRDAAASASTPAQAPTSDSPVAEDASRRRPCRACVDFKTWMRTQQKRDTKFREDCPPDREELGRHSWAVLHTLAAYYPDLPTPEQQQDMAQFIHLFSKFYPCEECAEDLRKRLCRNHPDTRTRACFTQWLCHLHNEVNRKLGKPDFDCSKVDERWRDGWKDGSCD
* = called active by the depositor; ? = inconclusive; . = no result shown. Sampled rows, rich in hits. Any-hit rate of the full collection: about 4.6%.

SMILES	Arrestin-AP2 inh	NALP1 inh	NLRP3 yeast inh	DSG3 Ab inh	PolyA inhibitor	ALR inh
CC1CCN(S(=O)(=O)c2cccc(-c3csc(-c4cccnc4)n3)c2)CC1	-3.4	-11.8	19.2	77.9	1.9	-23.7
Cc1ccnc(SCC(=O)c2ccc(Br)cc2)c1C#N	-3.3	31.2	31.2	.	-31.5	-9.4
CCOc1cc(/C=N/Nc2nc(N3CCCC3)nc(N3CCCC3)n2)ccc1O	0.2	-12.5	-8.6	97.0	-18.0	98.8*
Cc1ccc(S(=O)(=O)NNC(=O)c2ccc3ccccc3n2)cc1	25.9	.	10.1	103.2	-16.5	88.3*
CC(=O)N1CCN(CC(=O)Nc2ccc3c(c2)CCC3)CC1	1.4	24.3	6.0	99.3	5.5	-1.8
O=C(NCc1cc2ccccc2[nH]1)C1CCC(=O)N(CCCN2CCCC2=O)C1 (stereo not given)	7.1	4.8	4.7	108.1	-4.1	-2.6
CC(=O)Nc1ccc(NC(=O)c2ccc(-c3ccc([N+](=O)[O-])cc3)o2)cc1	2.3	-11.8	13.7	93.3	5.4	-30.8
Nc1c(C(=O)N2CCCCC2)sc(=S)n1-c1ccccc1	-6.5	-11.2	26.1	96.5	8.6	98.9*
O=C(O)c1ccc(O)c(O)c1	8.0	15.6	0.0	97.1	-4.7	98.0*
COc1ccc(CCNC(=O)c2ccc3c(c2)N(Cc2ccc(C)cc2)CCS3)cc1OC	-4.6	16.6	7.7	104.2	3.9	-1.0
CC1CC(C)CN(S(=O)(=O)c2ccc(C(=O)N(C)Cc3ccccc3)cc2)C1 (stereo not given)	21.6	.	2.4	100.2	.	-8.0
Cc1ccc2cc3cc(C(=O)NCCCN4CCCC4=O)oc3nc2c1	-12.4	12.0	8.8	92.0	-12.7	78.0*
CCCCOP(=O)(OCCCC)C1(C)CC(=O)CC(C)(C)C1 (stereo not given)	39.0	.	.	119.6	.	.
COc1cc2c3nnc(-c4ccc(F)cc4)c-3cn(Cc3ccc(F)cc3)c2cc1OC	8.9	34.9*	9.9	116.0	-0.1	-1.3
O=C(N/N=C/c1cccc(F)c1)c1c(O)c2ccccc2[nH]c1=O	-2.6	46.8	.	98.9	?	-2.9
Cc1ccc(N(CC2=NCCN2)c2cccc(O)c2)cc1	4.0	8.6	11.1	102.2	-13.0	98.3*
Cc1ccc(SCc2cn3cc(Cl)ccc3n2)cc1	7.6	.	46.1	.	-1.7	.
Cc1ccccc1-c1nc(CS(=O)CC(=O)NC2CCCCC2)c(C)o1 (stereo not given)	14.0	23.7	1.3	79.2	21.6	98.8*
COc1cccc(NC(=O)COC(=O)COc2ccccc2[N+](=O)[O-])c1	3.6	19.4	20.7	97.2	18.6	-13.3
CCc1ccc(S(=O)(=O)NCc2cn3cccc(C)c3n2)s1	-60.0	8.6	-4.7	99.2	12.0	-5.0
COc1ccc(C(=O)/C=C/c2ccc(O)cc2)cc1	-4.1	-5.3	30.1	102.1	21.1	98.5*
Cc1cnn(CCC(=O)NNC(=S)Nc2cccc(Cl)c2)c1	6.4	2.3	16.9	111.7	-3.3	43.7
CC12CCC(C(=O)N3CCN(c4ccccc4)CC3)(CC1=O)C2(C)C (stereo not given)	.	7.8	-5.4	.	0.7	98.9*
CC1(C)C(=O)C=CC(=O)C(C)(C)C(=O)C=CC(=O)C(C)(C)C2=CC=C(O2)C(C)(C)C(=O)C=CC1=O	-4.9	.	.	93.0	.	.
Cc1noc2ncnc(Sc3ccc(Br)cc3)c12	20.9	-2.9	45.6	108.9	-34.7	98.7*
SMILES	Arrestin-AP2 inh	NALP1 inh	NLRP3 yeast inh	DSG3 Ab inh	PolyA inhibitor	ALR inh
Cc1ccc(C)c(NC(=O)CN2C(=O)C3CC=CCC3C2=O)c1 (stereo not given)	.	.	.	102.7	.	.
CCCCn1c(N)c(N(CC(C)C)C(=O)CN2C(=O)NC3(CCC(C(C)(C)CC)CC3)C2=O)c(=O)[nH]c1=O (stereo not given)	7.5	.	.	107.3	.	.
CC(C)CN(CCNC(=O)CN1N=C(c2ccc(Cl)cc2)CCC1=O)CC(C)C	19.1	-2.5	10.9	96.0	-12.6	-8.5
CC(=O)C(Sc1nccc(-c2cccs2)n1)C(C)=O	-31.6	-12.0	39.1	114.2	30.0	98.1*
Cc1nc2nc(-c3ccco3)[nH]n2c(=O)c1C	-0.8	16.0	-0.8	65.4*	16.0	2.5
C/C(=N\N(Cc1ccccc1)c1ccccc1)c1cccnc1	3.4	10.4	13.0	101.2	-1.9	98.5*
COc1ccc(-c2nc(CS(=O)(=O)CC(=O)NCc3ccccc3OC)c(C)o2)cc1	17.2	12.3	7.2	105.2	3.1	98.8*
O=C(CCCCC(=O)Nc1ccc(F)cc1)Nc1ccc(F)cc1	6.1	.	7.2	87.2	15.2	7.9
O=C(Nc1ccc(C(=O)O)cc1)/C(=C\C=C\c1ccccc1)NC(=O)c1ccccc1Br	-4.3	30.6	8.4	105.3	-13.1	12.5
COc1cccc(-c2nc(CS(=O)(=O)CC(=O)NCCc3ccc(C)cc3)c(C)o2)c1	5.2	5.7	10.1	.	-0.7	-32.3
CCOC(=O)c1csc(NC(=O)CSc2nnnn2CC)n1	6.3	7.4	4.1	92.5	-14.2	98.6*
FC(F)(F)c1nc(-c2ccncc2)ncc1-c1nnnn1-c1ccccc1	-1.5	20.0	14.9	104.7	-6.1	-3.5
COc1ccc(-c2nc(NC(=O)CSCCO)sc2C)cc1	6.1	-2.2	-0.2	120.6	1.1	98.1*
Cc1ccccc1-c1nc(CS(=O)CC(=O)NC2CCCC2)c(C)o1 (stereo not given)	3.6	16.3	9.1	117.6	16.2	98.5*
O=S1(=O)CC/C(=N\Nc2ccccc2)c2ccsc21	30.1	9.6	15.5	104.2	-24.3	100.1*
COc1ccc(-n2cnnc2SCc2cnc(-c3ccccc3)s2)cc1	-5.8	-29.5	-4.7	.	-2.4	98.5*
COc1ccc(-c2csc(NC(=O)c3ccoc3C)n2)cc1	30.8	10.2	25.6	104.1	3.5	-0.8
Oc1ccc(Cc2ccccc2Cl)c(O)c1	-13.1	.	.	89.3	.	.
Nc1ncc2c(n1)-c1ccoc1CC2	-12.3	5.8	12.7	105.2	-20.1	89.2*
O=C(NNC(=O)C1CCC1)c1ccc(F)cc1	.	.	.	100.2	.	.
Cc1cccc(N2C(=O)CC(Sc3nnc(C)s3)C2=O)c1 (stereo not given)	-3.5	35.3*	19.7	101.9	-5.3	43.1
CCOc1ccc(C(=O)/C=C/c2ccc(OC)c(OC)c2)cc1	6.2	7.6	17.6	.	8.5	97.2*
Cc1[nH]c2ccccc2c1N=Nc1cccc(C(=O)O)c1	-5.7	25.0	7.8	103.6	8.3	98.1*
